Reference: ChEMBL document CHEMBL1140901, “Discovery of novel arylethynyltriazole ribonucleosides with selective and effective antiviral and antiproliferative activity” (J Med Chem, 2009)
Activity calls are given as the source filed them. The rule behind the calls is not given here.

How the values were obtained:
[1] = Cytotoxicity against human Huh-9-13 cells; assay type: cell-based
Summary of the method: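 Huh-9-13 replicon cells were seeded at 5000/well in DMEM with 2% FCS and 1000 µg/mL G418 and incubated 24 h at 37 °C. They then received 3-fold serial compound dilutions in G418-free medium for 4 days at 37 °C. CC₅₀ is the µM concentration inhibiting Huh cell proliferation by 50%, given as mean ± SE (n ≥ 3).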

[2] = system: Hepatitis C virus; experiment: Antiviral activity against HCV in human HuH6 cells assessed as inhibition of replicon replication; assay type: functional, organism-based, Hepacivirus hominis; conditions: HuH-6
Summary of the method: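 Huh-6 replicon cells seeded 15 000/well and treated with serial compound dilutions as for Huh-9-13. Incubated 3 days at 37 °C, then lysed in cells-to-cDNA buffer. Replicon RNA quantified by real-time PCR. EC50 is 50% drop in HCV RNA versus untreated control; mean ± SE, n ≥ 3.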

[3] = Cytotoxicity against human HuH6 cells; assay type: cell-based
Summary of the method: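 Huh-6 replicon cells were seeded at 15 000/well, handled as for Huh-9-13 (2% FCS DMEM, 3-fold serial dilutions without G418), and incubated 3 days at 37 °C. CC₅₀ is the µM concentration inhibiting Huh cell proliferation by 50%, given as mean ± SE (n ≥ 3).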

[4] = system: Hepatitis C virus; experiment: Antiviral activity against HCV in human Huh9.13 cells assessed as inhibition of replicon replication; assay type: functional, organism-based, Hepacivirus hominis
Summary of the method: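 Huh-9-13 replicon cells seeded 5000/well in DMEM with 2% FCS and 1000 µg/mL G418. After 24 h at 37 °C, 3-fold serial dilutions given without G418 for 4 days. Cells washed and lysed, replicon RNA quantified by real-time PCR. EC50 is 50% drop in HCV RNA versus untreated control; mean ± SE, n ≥ 3.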

[5] = system: Hepatitis C virus; experiment: Antiviral activity against HCV in human HuH5.2 cells assessed as inhibition of replicon replication; assay type: functional, organism-based, Hepacivirus hominis; conditions: Huh-5-2
Summary of the method: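 Huh-5-2 replicon cells seeded 5000/well in DMEM with 2% FCS and 250 µg/mL G418. After 24 h at 37 °C, 3-fold serial dilutions given in DMEM without G418. Incubated 4 days at 37 °C. Replicon read as luciferase activity (Steady-Glo). EC50 is 50% inhibition of replication; mean ± SE, n ≥ 3.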

[6] = system: MIA PaCa-2; experiment: Antiproliferative activity against human MIAPaCa2 cells by MTT assay; assay type: functional, cell-based
Summary of the method: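 MiaPaCa-2 pancreatic cancer cells in DMEM with 10% FBS, seeded at 15 000/well and allowed to attach overnight. Medium was then replaced with fresh medium containing compound, or medium alone as control. Cells were incubated for 48 h at 37 °C with 5% CO₂, and viable cells were counted by MTT colorimetric assay.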

[7] = Cytotoxicity against human HuH5.2 cells; assay type: cell-based, Huh-5-2
Summary of the method: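 Huh-5-2 replicon cells were seeded at 5000/well in DMEM with 2% FCS and 250 µg/mL G418 and kept 24 h at 37 °C (5% CO₂). They were then exposed to 3-fold serial dilutions in medium without G418 for 4 days at 37 °C. CC₅₀ is the µM concentration inhibiting Huh cell proliferation by 50%, given as mean ± SE (n ≥ 3).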

[8] = system: MIA PaCa-2; experiment: Antiproliferative activity against human MIAPaCa2 cells after 2 days by MTT assay; assay type: functional
Summary of the method: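 MiaPaCa-2 cells in DMEM with 10% FBS, seeded 15 000/well and left to attach overnight. Medium then replaced with compound at different concentrations, untreated medium as control. Incubated 48 h at 37 °C, 5% CO2. Viable cells read by MTT colorimetric assay.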

[9] = system: MIA PaCa-2; experiment: Antitumor activity against human MIAPaCa2 cells transfected mouse assessed as reduction of tumor volume at 150 mg/kg, ip administered every 3 days for 4 weeks measured after 2 weeks; assay type: functional; set-up: scale not given: the % may be the effect or the level left; conditions: route intraperitoneal
Summary of the method: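 Male nude mice, 6 weeks old, inoculated subcutaneously with about 1 × 10⁷ MiaPaCa-2 cells plus 0.1 mL Matrigel. At 100 mm³ tumours, mice randomised; untreated mice served as control; five per group. Tumour volume measured weekly as length × width × depth × 0.5236. Mean ± SE, Student's t test.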

[10] = system: MIA PaCa-2; experiment: Cell clycle arrest in human MIAPaCa2 cells assessed as increase in sub-G1/G0 fraction after 48 hrs by flow cytometry analysis; assay type: functional
Summary of the method: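 MiaPaCa-2 cells seeded at 10⁶ per 10 cm dish and left overnight. Treated 48 h, untreated as negative control. Cells trypsinised, fixed overnight in cold 70% ethanol at 4 °C, treated with RNase (500 µg/mL) and stained with propidium iodide (50 µg/mL). Sub-G1/G0 ratio read by flow cytometry on 10⁶ cells. Run in triplicate.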

[11] = system: MIA PaCa-2; experiment: Induction of apoptosis in human MIAPaCa2 cells assessed as increase in caspase 3/7 activation after 48 hrs; assay type: functional
Summary of the method: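 MiaPaCa-2 cells seeded 15 000/well; 24 h later treated 48 h. Caspase-3/7 measured by cleavage of fluorogenic Z-DEVD-R110 substrate (Apo-ONE reagent). Reagent incubated 30 min at room temperature, then fluorescence read. Triplicate; mean ± SE, n = 3.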

[12] = system: MIA PaCa-2; experiment: Induction of apoptosis in human MIAPaCa2 cells assessed as increase in DNA/histone nucleosome release into cytoplasm after 48 hrs by ELISA; assay type: functional
Summary of the method: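 MiaPaCa-2 cells seeded 15 000/well for 24 h, then treated 48 h, untreated as control. Lysate supernatant captured on streptavidin plate with biotin anti-histone and peroxidase anti-DNA antibodies, 2 h at room temperature. After washing, peroxidase substrate added for 20 min, read at 405/490 nm. Result given as fold absorbance over control. Triplicate.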

SMILES	CC50 [1] [µM]	EC50 [2] [µM]	CC50 [3] [µM]	EC50 [4] [µM]	EC50 [5] [µM]	Activity [6]	CC50 [7] [µM]	inhibition (INH) [8] [%]	Activity [9] [%]	fold change (FC) [10]	fold change (FC) [11]	fold change (FC) [12]
NC(=O)c1nc(C#Cc2ccc(C(F)(F)F)cc2)n(COCCO)n1	79	50.8	87.5	36.7	14.1	inactive	–	–	–	–	–	–
NC(=O)c1nc(C#Cc2ccc(F)cc2)n(COCCO)n1	> 160	95.3	132	125	72.3	–	> 160	–	–	–	–	–
COC(=O)c1nc(C#Cc2ccc(C(F)(F)F)cc2)n([C@@H]2O[C@H](COC(C)=O)[C@@H](OC(C)=O)[C@H]2OC(C)=O)n1	–	–	–	–	–	–	–	59	60	3	6.8	3
NC(=O)c1nc(C#Cc2ccccc2)n(COCCO)n1	> 170	112	> 170	> 164	62.9	–	> 170	–	–	–	–	–
COC(=O)c1nc(C#CC2(O)CCCC2)n([C@@H]2O[C@H](COC(C)=O)[C@@H](OC(C)=O)[C@H]2OC(C)=O)n1	> 105	25.1	> 105	54.3	52.3	–	> 105	–	–	–	–	–
Nc1ccn([C@@H]2O[C@H](CO)[C@@H](O)C2(F)F)c(=O)n1 [GEMCITABINE]	–	–	–	–	–	–	–	29	–	–	2	–
NC(=O)c1nc(C#Cc2ccc(C(F)(F)F)cc2)n([C@@H]2O[C@H](CO)[C@@H](O)[C@H]2O)n1	> 120	43.7	> 120	19.4	17.7	–	82.5	–	–	–	–	–
NC(=O)c1ncn([C@@H]2O[C@H](CO)[C@@H](O)[C@H]2O)n1 [RIBAVIRIN]	229	33	> 100	84	28.7	–	–	–	–	–	–	–
